Results taken from ChEMBL document CHEMBL2417458, “New potent and selective polyfluoroalkyl ketone inhibitors of GVIA calcium-independent phospholipase A2” (Bioorg Med Chem, 2013).

What was measured:
[1] = target: T1, Cytosolic phospholipase A2 (Homo sapiens) (UniProt P47712); test: Inhibition of human group 4A cytosolic PLA2 at 0.091 mole fraction in mixed-micelles by modified Dole assay
T1 sequence (whole entry): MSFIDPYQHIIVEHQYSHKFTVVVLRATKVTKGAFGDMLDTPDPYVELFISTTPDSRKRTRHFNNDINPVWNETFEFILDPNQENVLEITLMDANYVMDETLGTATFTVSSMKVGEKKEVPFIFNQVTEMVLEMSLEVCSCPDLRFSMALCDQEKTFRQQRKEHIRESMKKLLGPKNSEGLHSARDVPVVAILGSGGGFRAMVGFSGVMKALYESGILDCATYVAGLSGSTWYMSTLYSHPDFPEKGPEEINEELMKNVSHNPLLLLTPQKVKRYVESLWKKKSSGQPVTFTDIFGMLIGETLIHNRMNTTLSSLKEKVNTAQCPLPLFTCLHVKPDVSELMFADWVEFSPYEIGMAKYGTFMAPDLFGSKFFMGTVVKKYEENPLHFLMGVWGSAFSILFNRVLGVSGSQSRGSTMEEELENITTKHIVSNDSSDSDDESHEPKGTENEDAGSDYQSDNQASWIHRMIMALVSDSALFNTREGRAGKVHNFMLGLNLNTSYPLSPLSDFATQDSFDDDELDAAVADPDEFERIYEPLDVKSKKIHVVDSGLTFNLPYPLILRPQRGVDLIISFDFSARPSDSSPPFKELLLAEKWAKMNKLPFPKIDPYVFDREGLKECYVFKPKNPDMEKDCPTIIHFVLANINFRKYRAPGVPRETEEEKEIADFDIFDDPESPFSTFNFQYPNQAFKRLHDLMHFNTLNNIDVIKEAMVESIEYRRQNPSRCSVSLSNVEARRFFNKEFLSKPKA
Procedure, shortened: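 Buffer was 100 mM HEPES pH 7.5 with 90 μM CaCl2, 2 mM DTT and 0.1 mg/ml BSA. Inhibitor was screened at 0.091 mole fraction. Values are average percent inhibition, and 25% or less was scored as no inhibition.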

[2] = target: T2, Phospholipase A2 group V (Homo sapiens) (UniProt P39877); test: Inhibition of human group 5 secretory PLA2 at 0.091 mole fraction in mixed-micelles by modified Dole assay
T2 sequence (whole entry): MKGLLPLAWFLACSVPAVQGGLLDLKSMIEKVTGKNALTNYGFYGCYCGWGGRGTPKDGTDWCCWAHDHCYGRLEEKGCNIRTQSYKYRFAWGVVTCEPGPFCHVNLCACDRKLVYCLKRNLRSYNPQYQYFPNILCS

[3] = target: T3, 85/88 kDa calcium-independent phospholipase A2 (Homo sapiens) (UniProt O60733); test: Inhibition of human group 6A calcium-independent PLA2 at 0.091 mole fraction in mixed-micelles by modified Dole assay
T3 sequence (whole entry): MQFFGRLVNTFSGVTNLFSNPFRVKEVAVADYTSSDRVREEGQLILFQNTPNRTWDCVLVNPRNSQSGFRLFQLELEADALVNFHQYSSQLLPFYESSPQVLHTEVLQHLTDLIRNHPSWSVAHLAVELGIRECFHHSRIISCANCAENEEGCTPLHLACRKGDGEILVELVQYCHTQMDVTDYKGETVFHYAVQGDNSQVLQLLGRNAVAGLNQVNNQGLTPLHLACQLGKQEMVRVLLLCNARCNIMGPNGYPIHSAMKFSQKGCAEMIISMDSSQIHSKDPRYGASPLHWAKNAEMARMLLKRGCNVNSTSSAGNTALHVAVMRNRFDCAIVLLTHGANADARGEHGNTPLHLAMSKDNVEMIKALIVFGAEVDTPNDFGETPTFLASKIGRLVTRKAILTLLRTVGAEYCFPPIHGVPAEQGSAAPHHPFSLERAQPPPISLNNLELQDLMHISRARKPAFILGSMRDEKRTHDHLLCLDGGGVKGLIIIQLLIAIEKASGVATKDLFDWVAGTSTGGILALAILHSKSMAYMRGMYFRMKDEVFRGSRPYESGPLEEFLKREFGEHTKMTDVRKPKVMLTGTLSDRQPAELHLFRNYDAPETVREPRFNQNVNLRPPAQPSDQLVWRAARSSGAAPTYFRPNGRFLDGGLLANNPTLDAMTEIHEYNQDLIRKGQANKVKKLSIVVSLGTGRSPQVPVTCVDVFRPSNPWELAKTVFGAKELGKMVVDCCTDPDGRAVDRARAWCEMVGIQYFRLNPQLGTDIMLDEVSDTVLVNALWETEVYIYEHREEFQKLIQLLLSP

[4] = target: T3, 85/88 kDa calcium-independent phospholipase A2 (Homo sapiens); test: Inhibition of human group 6A calcium-independent PLA2 treated in mixed-micelles by modified Dole assay
Procedure, shortened: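 Typically 7 mole fractions from 0.00091 to 0.091 were tested. XI(50) is the inhibitor mole fraction giving 50% inhibition, from a symmetrical sigmoidal regression of % inhibition versus log concentration.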

[5] = target: T1, Cytosolic phospholipase A2 (Homo sapiens); test: Inhibition of human group 4A cytosolic PLA2 treated in mixed-micelles by modified Dole assay
Procedure, shortened: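 Buffer was 100 mM HEPES pH 7.5 containing 90 μM CaCl2, 2 mM DTT and 0.1 mg/ml BSA. About 7 inhibitor mole fractions between 0.00091 and 0.091 were tested. XI(50) came from a symmetrical sigmoidal nonlinear fit of % inhibition versus log inhibitor.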

SMILES | inhibition [1] [%] | inhibition [2] [%] | inhibition [3] [%] | XI50 (mole fraction) [4] | XI50 (mole fraction) [5]
O=C(CCCCc1ccc(F)cc1)C(F)(F)F | 41.4 | < 25 | 98.5 | 0.0002 | –
O=C(CCCCc1ccc(C(F)(F)F)cc1)C(F)(F)C(F)(F)F | 62.5 | 36.9 | 98.9 | 0.0003 | –
COc1ccccc1CCCCC(=O)C(F)(F)F | 58.9 | < 25 | 82.8 | – | –
COc1ccc2cc(CCCCC(=O)C(F)(F)C(F)(F)F)ccc2c1 | 54.7 | 63.1 | 92.5 | – | –
O=C(CCc1ccccc1-c1ccccc1)C(F)(F)C(F)(F)F | < 25 | – | 90.4 | – | –
O=C(CCCCc1ccc2c(c1)OCO2)C(F)(F)C(F)(F)F | 38.3 | 29.4 | 99.5 | 0.0019 | –
COc1ccc(CCCCC(=O)C(F)(F)F)c(OC)c1 | 64.3 | < 25 | 89.6 | – | –
O=C(CCCCc1ccc(F)cc1)C(F)(F)C(F)(F)F | < 25 | 29.3 | 98.2 | 0.0003 | –
O=C(CCc1ccccc1-c1ccccc1)C(F)(F)F | < 25 | – | 75 | – | –
COc1ccc2cc(CCCCC(=O)C(F)(F)F)ccc2c1 | 85.5 | 41.7 | 92.6 | – | –
O=C(CCCCc1ccccc1)C(F)F | < 25 | < 25 | 87.4 | – | –
COc1ccc(CCCCC(=O)C(F)(F)C(F)(F)F)c(OC)c1 | 35.6 | 38.7 | 95.6 | 0.0553 | –
COc1ccc(CCCCC(=O)C(F)(F)F)cc1 | 54.3 | < 25 | 99.8 | 0.0001 | –
COc1ccc(CCCCC(=O)C(F)(F)C(F)(F)F)cc1OC | < 25 | < 25 | 78.3 | – | –
O=C(CCCc1ccccc1)C(F)F | < 25 | < 25 | 86.5 | – | –
O=C(CCCCc1cccc2ccccc12)C(F)(F)C(F)(F)F | 64 | 29.4 | 96.4 | 0.0034 | –
COc1ccc(CCCCC(=O)C(F)(F)C(F)(F)F)cc1 | < 25 | 32.8 | 99.8 | 0.0001 | –
COc1ccccc1CCCCC(=O)C(F)(F)C(F)(F)F | 30.5 | 39.1 | 95.5 | 0.0263 | –
O=C(CCCCc1ccc(-c2ccccc2)cc1)C(F)(F)C(F)(F)F | 72.6 | 38.3 | 94.6 | 0.0134 | –
O=C(CCCCc1cccc2ccccc12)C(F)(F)F | 77.4 | 31.9 | 98.7 | 0.0018 | –
COc1ccc(CCCCC(=O)C(F)(F)F)cc1OC | 28.8 | < 25 | 62.5 | – | –
O=C(CCCCc1ccc(C(F)(F)F)cc1)C(F)(F)F | 83.9 | 30.4 | 99.9 | 0.0002 | –
O=C(CCCCc1cccc2ccccc12)C(F)(F)C(F)(F)C(F)(F)F | 60.4 | 57.8 | 76.7 | – | –
O=C(CCCCc1ccc(-c2ccccc2)cc1)C(F)(F)F | 96.5 | 40.5 | 97.9 | 0.0189 | 0.0074
O=C(CCCCc1ccc2c(c1)OCO2)C(F)(F)F | 41.2 | < 25 | 98.7 | 0.0025 | –
